Experiments:
[1] = Selectivity ratio of total amyloid beta to amyloid beta 42
Method in brief: (§1)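 HEK293 cells stably transfected with APP (Swedish plus London mutations, pcDNA3.1) treated with compound for 5 h; Aβ in conditioned medium read by MSD sandwich immunoassay: Aβ42 with TAG-G2-11/biotin-4G8, Aβ40 with TAG-G2-10/biotin-4G8, total Aβ with TAG-W02/biotin-4G8. IC50 from Aβ42; ratio is total Aβ over Aβ42.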

Gamma-secretase = experiment: Inhibition of gamma secretase-mediated amyloid beta42 production in HEK293 cells; type: cell-based, Homo sapiens; method in brief: as §1
Plasma = experiment: Drug level in rat plasma at 30 mg/kg, po; conditions: in vivo
Brain = experiment: Drug level in rat brain at 30 mg/kg, po; conditions: in vivo, read-out: Drug uptake
[2] = AUC (0 to 6 hrs) in rat at 10 mg/kg, po; type: ADME, organism-based; parameters: time < 6 hr, dose 10 mg/kg, route oral; conditions: plasma
Method in brief: (§2)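 Rats given a single 10 mg/kg oral dose. Plasma sampled over 0–6 h for AUC and Cmax, with the time of Cmax recorded. Brain level (ng/g) and brain:plasma concentration ratio taken at 6 h.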

Rattus norvegicus [3] = experiment: Reduction in amyloid beta 42 level in rat CSF at 30 mg/kg, po; parameters: scale not given: the % may be the effect or the level left
[4] = Cmax in rat at 10 mg/kg, po after 2 hrs; type: ADME, organism-based; parameters: dose 10 mg/kg, route oral; conditions: in vivo; method in brief: as §2
[5] = Selectivity ratio of drug level in brain to plasma in rat at 10 mg/kg, po after 6 hrs; type: ADME, organism-based; parameters: dose 10 mg/kg, route oral; conditions: read-out: BPR; method in brief: as §2
[6] = Drug level in rat brain at 10 mg/kg, po after 6 hrs; type: ADME, organism-based; parameters: dose 10 mg/kg, route oral; conditions: read-out: Drug uptake; method in brief: as §2
Rattus norvegicus [7] = experiment: Reduction in amyloid beta 42 level in rat CSF at 100 mg/kg, po; parameters: scale not given: the % may be the effect or the level left
Rattus norvegicus [8] = experiment: Reduction in amyloid beta 42 level in po dosed rat CSF; parameters: scale not given: the % may be the effect or the level left
[9] = Cmax in rat at 10 mg/kg, po after 1 hr; type: ADME, organism-based; parameters: dose 10 mg/kg, route oral; conditions: in vivo; method in brief: as §2
[10] = AUC (0 to 6 hrs) in po dosed rat; type: ADME, organism-based; parameters: time < 6 hr, route oral; conditions: plasma; method in brief: as §2
Mus musculus [11] = experiment: Reduction in amyloid beta 42 level in CRND8 transgenic mouse cortical at 30 mg/kg, po; type: functional; parameters: scale not given: the % may be the effect or the level left
Mus musculus [12] = experiment: Reduction in amyloid beta 42 level in transgenic CRND8 mouse plasma at 30 mg/kg, po; type: functional; parameters: scale not given: the % may be the effect or the level left
Method in brief: (§3)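 CRND8 transgenic mice dosed orally at 30 mg/kg. Plasma Aβ42 and total Aβ sampled 3 h after dosing.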

Mus musculus [13] = experiment: Reduction in total amyloid beta level in CRND8 transgenic mouse plasma at 30 mg/kg, po; type: functional; parameters: scale not given: the % may be the effect or the level left; method in brief: as §3

Ratio [1]	IC50 (Gamma-secretase)	Compound	also measured
104	72 nM	CCNC1=N/C(=C\c2ccc(-n3cnc(C)c3)c(OC)c2)C(=O)N1Cc1ccc(F)cc1	
65	94 nM	COc1cc(/C=C2\N=C(N)N([C@H](C)c3ccc(F)cc3)C2=O)ccc1-n1cnc(C)c1	
215		CCN1CCCC(c2ccc(F)cc2)N2C(=O)/C(=C/c3ccc(-n4cnc(C)c4)c(OC)c3)N=C12 (single isomer, unassigned; (-)) [listing 1 of 2 here]	
78	258 nM	CCCCNC1=N/C(=C\c2ccc(-n3cnc(C)c3)c(OC)c2)C(=O)N1[C@@H](C)c1ccc(F)cc1	
70	85 nM	CCCCNC1=N/C(=C\c2ccc(-n3cnc(C)c3)c(OC)c2)C(=O)N1Cc1ccc(F)cc1	concentration (Plasma): 7.1 µM; concentration (Brain): 5.9 µM; AUC(0-t) at 6 h [2]: 10 µM·h; Activity (Rattus norvegicus [3]): 10%; Cmax [4]: 2.3 µM; Kp at 6 h [5]: 0.7; concentration at 6 h [6]: 449 ng/g; Activity (Rattus norvegicus [7]): 38%
	73 nM	CCN1CCCC(c2ccc(F)cc2)N2C(=O)/C(=C/c3ccc(-n4cnc(C)c4)c(OC)c3)N=C12 (single isomer, unassigned; (-)) [listing 2 of 2 here]	Activity (Rattus norvegicus [8]): 8%; AUC(0-t) at 6 h [2]: 16.9 µM·h; Kp at 6 h [5]: 0.3; Cmax [9]: 4.2 µM; concentration at 6 h [6]: 275 ng/g
139	144 nM	COc1cc(/C=C2\N=C(N)N(Cc3ccc(F)cc3)C2=O)ccc1-n1cnc(C)c1	
159	56 nM	CCN1CC(c2ccc(F)cc2)N2C(=O)/C(=C/c3ccc(-n4cnc(C)c4)c(OC)c3)N=C12 (single isomer, unassigned; (-))	
68	158 nM	COc1cc(/C=C2\N=C(NCC3CC3)N([C@H](C)c3ccc(F)cc3)C2=O)ccc1-n1cnc(C)c1	
55	322 nM	COc1cc(/C=C2\N=C(N)N([C@@H](C)c3ccc(F)cc3)C2=O)ccc1-n1cnc(C)c1	
		COc1cc(/C=C2\CCCN([C@@H](C)c3ccc(F)cc3)C2=O)ccc1-n1cnc(C)c1	AUC(0-t) at 6 h [10]: 60.4 µM·h
32	671 nM	COc1cc(/C=C2\N=C(N3CCCC3)N([C@@H](C)c3ccc(F)cc3)C2=O)ccc1-n1cnc(C)c1	
153	111 nM	COc1cc(/C=C2\N=C(NCCCO)N([C@H](C)c3ccc(F)cc3)C2=O)ccc1-n1cnc(C)c1	
79	218 nM	COc1cc(/C=C2\N=C(NCCO)N([C@@H](C)c3ccc(F)cc3)C2=O)ccc1-n1cnc(C)c1	
	446 nM	COc1cc(Cc2c[nH]c(=N)n([C@@H](C)c3ccc(F)cc3)c2=O)ccc1-n1cnc(C)c1	
141	163 nM	COc1cc(/C=C2\N=C(NCCCO)N([C@@H](C)c3ccc(F)cc3)C2=O)ccc1-n1cnc(C)c1	
71	85 nM	CCN1CCC(c2ccc(F)cc2)N2C(=O)/C(=C/c3ccc(-n4cnc(C)c4)c(OC)c3)N=C12 (single isomer, unassigned; (+))	
70	287 nM	COCCCNC1=N/C(=C\c2ccc(-n3cnc(C)c3)c(OC)c2)C(=O)N1[C@@H](C)c1ccc(F)cc1	
21	955 nM	COc1cc(/C=C2\N=C(N3CCCCC3)N([C@@H](C)c3ccc(F)cc3)C2=O)ccc1-n1cnc(C)c1	
	7100 nM	COc1cc(/C=c2/c(=O)n([C@@H](C)c3ccc(F)cc3)c3n2CCCN=3)ccc1-n1cnc(C)c1	
	> 20000 nM	COc1cc([C@H](O)C2CNC(=N)N([C@@H](C)c3ccc(F)cc3)C2=O)ccc1-n1cnc(C)c1 (some centres undefined)	

Ratio [1]	IC50 (Gamma-secretase)	Compound	also measured
87	229 nM	COc1cc(/C=C2\N=C(N)N([C@H](CCO)c3ccc(F)cc3)C2=O)ccc1-n1cnc(C)c1	
136	287 nM	COc1cc(/C=C2\N=C(NC3CC3)N([C@@H](C)c3ccc(F)cc3)C2=O)ccc1-n1cnc(C)c1	
71	250 nM	COc1cc(/C=C2\N=C(NCC3CC3)N([C@@H](C)c3ccc(F)cc3)C2=O)ccc1-n1cnc(C)c1	
97	220 nM	CCNC1=N/C(=C\c2ccc(-n3cnc(C)c3)c(OC)c2)C(=O)N1[C@@H](C)c1ccc(F)cc1	
	> 20000 nM	COc1cc(/C=C2/C(=O)N([C@@H](C)c3ccc(F)cc3)C(=N)NC2(C)C)ccc1-n1cnc(C)c1	
23	864 nM	COC1=N/C(=C\c2ccc(-n3cnc(C)c3)c(OC)c2)C(=O)N1[C@@H](C)c1ccc(F)cc1	
113	139 nM	COc1cc(/C=C2\N=C(N)N([C@H](CO)c3ccc(F)cc3)C2=O)ccc1-n1cnc(C)c1	
40	503 nM	COc1cc(/C=C2\N=C3NCCCC(c4ccc(F)cc4)N3C2=O)ccc1-n1cnc(C)c1 (racemic)	
66	301 nM	COCCNC1=N/C(=C\c2ccc(-n3cnc(C)c3)c(OC)c2)C(=O)N1[C@@H](C)c1ccc(F)cc1	
27	63 nM	COc1cc(/C=C2\N=C(NCCO)N([C@H](C)c3ccc(F)cc3)C2=O)ccc1-n1cnc(C)c1	
117	135 nM	COc1cc(/C=C2\N=C3NCC(c4ccc(F)cc4)N3C2=O)ccc1-n1cnc(C)c1 (racemic)	
141	163 nM	COc1cc(/C=C2\NC(=O)N([C@@H](C)c3ccc(F)cc3)C2=O)ccc1-n1cnc(C)c1	
188	106 nM	COc1cc(/C=C2\N=C3NCCC(c4ccc(F)cc4)N3C2=O)ccc1-n1cnc(C)c1 (single isomer, unassigned; (+))	
159	88 nM	CCNC1=N/C(=C\c2ccc(-n3cnc(C)c3)c(OC)c2)C(=O)N1[C@H](C)c1ccc(F)cc1	AUC(0-t) at 6 h [2]: 10.1 µM·h; Cmax [4]: 2.3 µM; Kp at 6 h [5]: 1.3; Activity (Mus musculus [11]): 12%; concentration at 6 h [6]: 914 ng/g; Activity (Mus musculus [12]): 80%; Activity (Mus musculus [13]): 10%
200	91 nM	CCNC1=N/C(=C\c2ccc(-n3cnc(C)c3)c(OC)c2)C(=O)N1[C@H](CO)c1ccc(F)cc1	
42	92 nM	CCCCNC1=N/C(=C\c2ccc(-n3cnc(C)c3)c(OC)c2)C(=O)N1[C@H](C)c1ccc(F)cc1	
	117 nM	CCN1CCCC(c2ccc(F)cc2)N2C(=O)/C(=C/c3ccc(-n4cnc(C)c4)c(OC)c3)N=C12 (racemic) [listing 1 of 2 here]	
169		CCN1CCCC(c2ccc(F)cc2)N2C(=O)/C(=C/c3ccc(-n4cnc(C)c4)c(OC)c3)N=C12 (racemic) [listing 2 of 2 here]	
25	411 nM	CNC1=N/C(=C\c2ccc(-n3cnc(C)c3)c(OC)c2)C(=O)N1[C@@H](C)c1ccc(F)cc1	
	3500 nM	COc1cc(/C=C2\NC(=O)N([C@H](C)c3ccc(F)cc3)C2=O)ccc1-n1cnc(C)c1	
117	171 nM	CCNC1=N/C(=C\c2ccc(-n3cnc(C)c3)c(OC)c2)C(=O)N1[C@H](CCO)c1ccc(F)cc1	
